Screens (PubChem)
In the library only some 3.3% were active in any assay of this set; here they are far more common.
LEDGF integ inh = blocks HIV-1 LEDGF/p75-dependent DNA integration | inhibition, % at 3.7 µM | actives 0.64% (n = 370,000) | TR-FRET IN-LEDGF/p75 DNA integration, Eu/Cy5;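 active = inhibition above the screen-wide mean plus 3 SD, cut at about 13% in these data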;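 note: signal is the Cy5 over europium emission ratio at 671 and 618 nm; 0% = plate median of compound wells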
MBD2 DNA inh = blocks human MBD2 binding to methylated DNA. TR-FRET, MBD2 binding to methylated oligonucleotide. actives 0.31% (n = 370,000). AID 686964. inhibition, % at 4.4 µM; in the data active = inhibition above about 13%
SIAE primary = human SIAE inhibition, primary screen; inhibition, % at 9.66 µM; Q9HAT2; actives 0.69% (n = 370,000); SIAE FP-Rh probe binding, fluorescence polarization;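 active = inhibition above a cutoff: mean of compounds within the control limits plus 3 SD of those, cut at about 17% in these data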;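 note: 0% = plate median of compound wells and 100% = probe without SIAE protein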
Target sequence (Q9HAT2 whole entry, looked up): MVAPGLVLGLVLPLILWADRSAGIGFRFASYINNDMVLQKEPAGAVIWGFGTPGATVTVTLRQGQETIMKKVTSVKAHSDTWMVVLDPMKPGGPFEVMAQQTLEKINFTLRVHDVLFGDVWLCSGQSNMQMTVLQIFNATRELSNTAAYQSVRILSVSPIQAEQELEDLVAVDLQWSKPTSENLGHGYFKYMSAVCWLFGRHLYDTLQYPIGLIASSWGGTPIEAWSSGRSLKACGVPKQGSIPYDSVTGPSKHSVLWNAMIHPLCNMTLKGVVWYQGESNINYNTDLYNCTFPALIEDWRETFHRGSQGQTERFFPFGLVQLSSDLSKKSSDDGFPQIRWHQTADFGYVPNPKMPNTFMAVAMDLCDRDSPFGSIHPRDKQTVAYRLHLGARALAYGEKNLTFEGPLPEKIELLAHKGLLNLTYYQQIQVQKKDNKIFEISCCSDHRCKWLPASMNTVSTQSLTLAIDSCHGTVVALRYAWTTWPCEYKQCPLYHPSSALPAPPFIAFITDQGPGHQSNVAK
PRMT1 FP inh = blocks human protein arginine methyltransferase 1. Q99873. recombinant PRMT1, activity-based probe fluorescence polarization. inhibition, % at 2.79 µM. actives 1.3% (n = 370,000). AID 652257;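 active = inhibition above about 21% made by adding two undisclosed values, limit read from the data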
TDP2 absorb = TDP2 (human) inhibition, absorbance primary screen | O95551 | recombinant TDP2, T5PNP hydrolysis, p-nitrophenol absorbance 415 nm | inhibition, % at 12.8 µM | actives 0.34% (n = 370,000) | AID 720702;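 active = inhibition above the mean of all tested compounds plus 3 SD, set per campaign, cut at about 25% in these data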;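 note: 0% = DMSO with enzyme and 100% = buffer with substrate but no TDP2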
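Material: recombinant human TDP2; quantity: TDP2 enzyme at 120 nM final; medium: Tris-HCl pH 7.5 with MgCl2; compound: single concentration, 12.8 µM nominal, with 1% DMSO; incubation: 2 h enzyme incubation at 37 °C; signal: epi absorbance; measure: percent inhibition; benchmarks: high control without enzyme, low control DMSO plus TDP2; repeats: singlicate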
UHRF1 MBD2 ctr = blocks human UHRF1 binding to methylated DNA. Q96T88. UHRF1 binding to methylated oligo, TR-FRET. inhibition, % at 4.4 µM. actives 0.75% (n = 370,000). AID 687016; in the data active = inhibition above about 21%;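 note: UHRF1 SRA domain binding a hemimethylated CpG hairpin DNA probe; 0% = median of test compound wells and 100% = reference inhibitor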
TDP2 inh conf = human TDP2 inhibition, confirmation. recombinant human TDP2, absorbance read-out. shares compounds with TDP2 absorb. actives 22% (n = 1,100). inhibition, % at 12.8 µM; in the data active = inhibition above about 25%;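 note: 0% = vehicle with enzyme and 100% = no enzyme buffer only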
Active calls of the source: *; · = no result shown.

SMILES	LEDGF integ inh	MBD2 DNA inh	SIAE primary	PRMT1 FP inh	TDP2 absorb	UHRF1 MBD2 ctr	TDP2 inh conf
CC(C)(C)C(=O)[C@@H]1[C@@H]2C(=O)N(c3ccc4c(c3)OCCO4)C(=O)[C@@H]2C2c3ccccc3C=CN21 (stereo partly drawn)	8	0	-1	4	27*	-4	9
CCOC(=O)[C@@H]1c2[nH]c3ccccc3c2C[C@@]2(C(=O)OC)C=CCN12	-2	6	-1	11	-6	0	·
O=C(NC1CC2CCCC(C1)N2C(=O)Nc1cccc(F)c1)C1CC1 (stereo not drawn)	-1	-2	1	-2	28*	-2	13
CC(=O)N1CCCN(C(=O)C2CCN(c3ncnc4c3sc3cccc(F)c34)CC2)CC1	2	-4	-8	-1	-7	-3	·
COc1cc2c(cc1OC)C(C1C(=O)CCCC1=O)N(C(=O)CCl)CC2 (stereo not drawn)	1	-3	-6	1	2	1	·
COc1ccc(Nc2nc(-c3cccs3)cs2)cc1	2	1	14	2	-3	-2	·
COc1ccccc1/C=C/c1nc(S(=O)(=O)c2ccccc2)c(N2CCC(C(N)=O)CC2)o1	4	-7	5	5	26*	-1	-11
Brc1cc2c(cc1CN1CCc3ccccc3C1)OCO2	0	5	6	-2	26*	1	4
Cc1ccccc1C(=O)Nc1cccc(NC(=O)c2cccnc2)c1	-3	-4	-6	-2	25*	-2	0
COc1cc(C2C(C#N)=C(N)Oc3n[nH]c(-c4cccnc4)c32)cc(Br)c1O (stereo not drawn)	7	-8	2	-3	31*	-6	-4
CCOC(=O)CN1C(=O)S/C(=C\c2ccc(-c3ccc(C(=O)O)c(Cl)c3)o2)C1=O	3	4	1	8	2	14	·
Cc1nn2c(=O)cc(CSc3ccccc3NC(=O)c3ccccc3)nc2s1	-1	1	-2	1	26*	-2	-5
CCOCC(=O)Nc1cc(C(F)(F)F)ccc1Oc1cccc(Br)c1	-2	1	3	-1	-8	-1	·
COCCNC(=S)Nc1ccc2nsnc2c1	11	-6	7	3	74*	5	2
CCc1cccc(NC(=S)Nc2cccc3ccccc23)c1	-1	-7	7	2	-6	-5	·
Cc1ccc(-n2c(Cc3cccs3)nnc2SCc2ccc(Br)cc2)cc1	-2	-3	-1	-1	-2	0	·
S=C(Nc1ccc(Cl)cc1)Nc1cccc2cnccc12	4	-7	13	3	35*	15	31*
COC(=O)C1CSc2[nH]c(=O)sc2C1c1ccc(OC)c(OC)c1 (stereo not drawn)	-1	8	3	3	-4	-2	·
Nc1ccc(OC(=O)Nc2ccc(O)cc2)cc1	4	-2	11	3	30*	7	12
Cc1cccc(CN2CCSCC2)c1	5	1	5	5	27*	0	-2
CCOc1ccccc1NC(=O)c1cc(S(=O)(=O)NCc2ccco2)ccc1F	-3	3	-4	3	26*	1	-10
Nc1ccc(C#Cc2ccc3c(=O)c4ccccc4oc3c2)cc1	9	12	3	4	27*	23*	-3
Cn1cc([N+](=O)[O-])c(C(=O)N/N=C/c2ccc([N+](=O)[O-])cc2)n1	0	-3	-3	-3	-5	1	·
Cc1oc(-c2ccccc2F)nc1CS(=O)(=O)CC(=O)NC(C)CCc1ccccc1 (stereo not drawn)	1	-2	2	2	27*	1	-1
O=C(COC(=O)Cc1cccs1)NCC(=O)Nc1ccc(F)cc1	-4	-2	-2	1	5	0	·
O=C(Nc1ccc(N2CCOCC2)cc1)c1cc(-c2ccncc2)nc2ccccc12	3	-7	0	1	11	-5	·
